The values below come from the RNAGym collection of RNA variant scans (doi:10.1126/science.aae0568).

This sample holds only a part of the variants without activity.

The chains are these.
B1: tRNA (parent)
chain: GUUCCGUUGGCGUAAUGGUAACGCGUCUCCCUCCUAAGGAGAAGACUGCGGGUUCGAGUCCCGUACGGAACG

The variants in the data set derive from B1. Description: yeast fitness relative to wild type (ratio to wild type); higher = fitter; tRNA-Arg(CCU), competitive growth, 37 C, YPD. The procedure, abridged: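 Genotype frequency changes were the basis for Darwinian fitness relative to wild type. The frequencies came from 100-nucleotide paired-end sequencing of gene amplicons from the start population and each end population of pooled yeast strains with tRNA-Arg(CCU) gene variants at the native locus. Competition ran in YPD at 37°C for 24 hours in six replicates, genotypes needed ≥ 100 starting reads, and estimates < 0.5 were set to 0.5.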
Consider C4U U7G C34G G48C C61U, for which the yeast fitness is at most 0.5.

With C4U U16G U47G, the yeast fitness was 0.602.

For C4U G10U C24U, the yeast fitness was 0.625.

In the case of C4U G10C G23A U26C A43G U53A, the yeast fitness is at most 0.5.

Consider C4U U8C C11A G12A U28C G44C, for which the yeast fitness is at most 0.5.

Regarding C4U U59C, the yeast fitness was determined as 0.853.

On to C4U G10C C60G G67A, for which the yeast fitness was at most 0.5.

C4U G12A A20G C22U C55U A65U: the yeast fitness stood at 0.53.

Regarding C5A A14C A36G G39C C46A A65C, the yeast fitness is at most 0.5.

In the case of C4U G10C C24G C49U, the yeast fitness is at most 0.5.

With C4U U26A A37C A42C C49U G56A, the yeast fitness is at most 0.5.

Consider C4U G17C, for which the yeast fitness came to 0.709.

Turning to C4U G41C C60G, the yeast fitness was at most 0.5.

As to C4U G17A C22U, the yeast fitness was at most 0.5.

For C4U G18A A20G G23C C24G C46G, the yeast fitness was at most 0.5.

On to C4U U28G C49A C62G, for which the yeast fitness is at most 0.5.

C4U G18C: the yeast fitness worked out at 0.651.

Take C4U G18C G68C: the yeast fitness was 0.535.

For the variant C4U G12A C27G C34A C49G, the yeast fitness is at most 0.5.

For the variant C4U G23C A36C A70U, the yeast fitness was at most 0.5.

As to C4U G12C U64C, the yeast fitness was 0.696.

As to C5A A14C, the yeast fitness worked out at 0.603.

As to C4U G18A G23C C24G C46G, the yeast fitness was at most 0.5.

Regarding C4U U26A A37G C66G, the yeast fitness was at most 0.5.

As for C4U G10A C24U, the yeast fitness amounted to 0.98.

Take C4U G23A U26C: the yeast fitness was at most 0.5.

As to C4U G23A C33G C49A U54G A65G, the yeast fitness was at most 0.5.

Turning to C4U U28C G38C C61U, the yeast fitness is at most 0.5.

Turning to C4U G12A A20G C22U C55U, the yeast fitness stood at 0.606.

For C5A A15G C34U A40C G56A G63A, the yeast fitness is at most 0.5.

For the variant C4U G10A G23C, the yeast fitness was at most 0.5.

For C4U U7G A37G, the yeast fitness worked out at 0.536.

C4U U26C A36C U64A A70C: the yeast fitness was at most 0.5.

As to C4U G18C G38A A40C, the yeast fitness was found to be 0.545.

With C4U U26C C27U, the yeast fitness is 0.678.

Take C5A A14G C22G C27U A37U: the yeast fitness is at most 0.5.

For C4U G18C G51A C66A, the yeast fitness was at most 0.5.

For the variant C4U U19A A37G G44C A57U G68C, the yeast fitness was at most 0.5.

On to C5A A15G C33A C61U, for which the yeast fitness stood at 0.531.

As to C5A A14U A21C A43C, the yeast fitness turned out to be 0.595.

As to C4U G41A A42C, the yeast fitness was at most 0.5.

As to C4U G17A A37U U59C, the yeast fitness was at most 0.5.

For C4U U26C, the yeast fitness was determined as 1.04.

Turning to C4U G18A G23C C24G C46G A57G, the yeast fitness was at most 0.5.

For C4U G18C A21G A57C, the yeast fitness was at most 0.5.

On to C4U G10A G23C C49A G68C, for which the yeast fitness was at most 0.5.

Consider C4U U8C A40U G50C, for which the yeast fitness was at most 0.5.

In the case of C4U U19C C31A G41C, the yeast fitness is 0.53.

With C4U G25A G48C A57U, the yeast fitness is at most 0.5.

For the variant C4U G10A C24U C61A, the yeast fitness turned out to be 0.623.

For the variant C4U U16A A37U C55G, the yeast fitness is at most 0.5.

C4U G44A: the yeast fitness was 1.05.

C4U G44C: the yeast fitness turned out to be 1.01.

On to C4U U16A G23A A36G C49G, for which the yeast fitness was at most 0.5.

Consider C4U U16A A20C U54A G67U, for which the yeast fitness is at most 0.5.

As to C4U G9C G18A C29G C31U U32C G50C, the yeast fitness is at most 0.5.

With C4U G51C U59G, the yeast fitness was 0.557.

Consider C4U U19A C30G A36C C66A G68C, for which the yeast fitness was at most 0.5.

As to C4U U7C C49G, the yeast fitness was found to be 0.534.

Take C4U G17C U47C C49A: the yeast fitness was at most 0.5.

C4U U16C A69C: the yeast fitness amounted to 0.774.

Consider C4U U7C, for which the yeast fitness is 1.08.

Turning to C4U G25A G50C U54C, the yeast fitness was at most 0.5.

As for C4U G38A G58C C66U, the yeast fitness was at most 0.5.

On to C4U U47A C61A, for which the yeast fitness was 0.93.

C4U G12C C27U: the yeast fitness came to 0.535.

For C4U U7A A20G C24A G51A, the yeast fitness was at most 0.5.

Regarding C4U U32A G52C C55U C66U, the yeast fitness was at most 0.5.

As to C4U G12C C46U G50A, the yeast fitness was 0.608.

As for C4U G18C C49U C61A, the yeast fitness was at most 0.5.

On to C5A A14G C24A A43G G63U, for which the yeast fitness was at most 0.5.

For C4U G51C G58A U59G, the yeast fitness was at most 0.5.

In the case of C4U G39A G67A, the yeast fitness was 0.61.

Take C5A A14G C60G: the yeast fitness was at most 0.5.

On to C4U G10A C34G A40G U64C, for which the yeast fitness was at most 0.5.

Take C4U G63U: the yeast fitness worked out at 0.778.

On to C4U G12A C24A C61U, for which the yeast fitness is 0.609.

For C5A, the yeast fitness came out at 0.995.

As to C4U G12C, the yeast fitness was determined as 0.884.

For the variant C4U U16C A42G G58A, the yeast fitness amounted to 0.552.

Regarding C4U G10C U35C G41A, the yeast fitness is at most 0.5.

Turning to C4U U47C, the yeast fitness is 1.06.

Take C4U U47A: the yeast fitness worked out at 0.86.

Take C4U U47G: the yeast fitness was 0.616.

As to C4U G10A C30U C49G G68A, the yeast fitness worked out at 0.585.

As for C4U G17C G44A C61U, the yeast fitness amounted to 0.556.

C4U U28G G38A A43G C46A C49U: the yeast fitness is 0.608.

With C4U G9C C61A A69C, the yeast fitness was at most 0.5.

Regarding C4U G39C G48C C62G, the yeast fitness was 0.549.

As for C4U G23C U26G A36C A37U A42C A45U C60U C66U A70G, the yeast fitness is 0.634.

On to C4U G10A U13C C24U, for which the yeast fitness came out at 0.741.

Take C5A A14C G68A: the yeast fitness was at most 0.5.

For C4U G12A A20G C22U C34U A37G, the yeast fitness is at most 0.5.

Regarding C4U G52A, the yeast fitness was determined as 0.727.

For C4U U16C A42G, the yeast fitness is 0.72.

As to C4U U16C A42C, the yeast fitness amounted to 0.579.

Take C4U G23C C49A G68C: the yeast fitness was at most 0.5.

In the case of C4U G10A A36U, the yeast fitness is at most 0.5.

As for C4U U7G A14U, the yeast fitness was at most 0.5.

In the case of C4U G56C A65U, the yeast fitness was at most 0.5.

For the variant C4U G67A A69U, the yeast fitness is 0.684.

In the case of C4U G10A G12A, the yeast fitness turned out to be 0.653.

As to C4U U7C G23A A40U A42C, the yeast fitness is at most 0.5.

With C5A A15G G18C C29A U54A A65C, the yeast fitness is at most 0.5.

Regarding C4U U7A U8A A65U, the yeast fitness was at most 0.5.

Regarding C4U U16C C61U, the yeast fitness was 0.737.

Regarding C4U G18C C46U C60G, the yeast fitness is at most 0.5.

C5A A15C U16A C31G C34U A69U: the yeast fitness was at most 0.5.

Consider C4U G23C G39C G44A, for which the yeast fitness is at most 0.5.

Take C4U G12C U64C A70U: the yeast fitness is at most 0.5.

As to C4U U16C C24U, the yeast fitness turned out to be 0.675.

Take C4U U54C C62U: the yeast fitness was 0.578.

As to C4U G25A G48C C62A, the yeast fitness stood at 0.551.

As to C4U G10A U19C C24U, the yeast fitness stood at 0.721.

Take C5A A14G A20U A37C C49A C66A: the yeast fitness is at most 0.5.

Consider C4U U32C C34U G38A, for which the yeast fitness is at most 0.5.

Consider C4U U8A U13C A57U C60G G68C, for which the yeast fitness was at most 0.5.

Regarding C4U G18A G39C G58C G67A, the yeast fitness is at most 0.5.

Regarding C4U U53C, the yeast fitness is 0.869.

For C4U U32A G58C, the yeast fitness was 0.592.

Consider C4U G10A C22U, for which the yeast fitness was at most 0.5.

As to C4U G18C A45U C49U, the yeast fitness was at most 0.5.

Take C4U U32A A57C: the yeast fitness is at most 0.5.

Regarding C4U U28C C49G, the yeast fitness worked out at 0.598.

As for C4U U13G C49A C55U C60U C61U, the yeast fitness is at most 0.5.

As to C4U G23A U26A A45C, the yeast fitness was at most 0.5.

Turning to C4U G10C G23A G52A G58A, the yeast fitness is at most 0.5.

In the case of C4U G25C C30G C55A, the yeast fitness came out at 0.561.

For the variant C4U U26G G38U, the yeast fitness was 0.508.

As for C4U G10A A15C, the yeast fitness was 0.551.

Turning to C4U G18C A57U C62U U64A G68C, the yeast fitness is at most 0.5.

Turning to C4U U26G C29U U47C A65U, the yeast fitness was at most 0.5.

As for C5A A14G A43U, the yeast fitness is at most 0.5.

Turning to C4U G52C U59C, the yeast fitness is at most 0.5.

For the variant C4U G41C C66A, the yeast fitness was at most 0.5.

For the variant C4U U26G G44A, the yeast fitness came out at 0.591.

With C4U U8G A15U C62U, the yeast fitness is at most 0.5.

For the variant C4U G67A, the yeast fitness is 0.904.

Take C4U G10C G48C G56C: the yeast fitness was at most 0.5.

As for C4U U16A A20G C49U C66U, the yeast fitness is at most 0.5.

As to C4U U8C A20G A43C C49A C66A, the yeast fitness was at most 0.5.

Turning to C4U G23C C29G C31G, the yeast fitness was at most 0.5.

C4U U8C C29U A43U: the yeast fitness is at most 0.5.

For C4U G56A G67A, the yeast fitness was 0.649.

As to C4U U28C C49G C61U, the yeast fitness was at most 0.5.

For C4U G25A G48C, the yeast fitness stood at 0.62.

On to C4U G58C, for which the yeast fitness came out at 1.02.

Regarding C4U G58A, the yeast fitness amounted to 0.838.

Regarding C4U G10A G12A A42U, the yeast fitness was at most 0.5.

Consider C4U U13C C24U C49U, for which the yeast fitness is at most 0.5.

As for C4U G41C A65G, the yeast fitness was 0.65.

With C4U U35A G44C, the yeast fitness worked out at 0.58.

As to C4U G48C C55G A69U, the yeast fitness was at most 0.5.

Consider C4U G18A G23C C24G C46G C66G, for which the yeast fitness is at most 0.5.

With C4U U16A A20G, the yeast fitness amounted to 0.665.

C4U U16A A20C: the yeast fitness came out at 0.58.

In the case of C4U G48A, the yeast fitness was determined as 0.857.

As to C4U G48C, the yeast fitness was 0.951.

As to C5A A14C G23A C24G A36U G63A G68A, the yeast fitness was 0.579.

As to C4U U19A G50A G68U, the yeast fitness is at most 0.5.

For the variant C4U U7A U8A, the yeast fitness was at most 0.5.

Consider C4U U7C C24G C34A A45C G56A C61A A65C A69C A70G, for which the yeast fitness is at most 0.5.

In the case of C4U G18A G23C C24G, the yeast fitness was determined as 0.518.

Take C4U G9C A45G C61A: the yeast fitness was at most 0.5.

As to C5A A15U A21U, the yeast fitness turned out to be 0.56.

With C5A A14U G52A, the yeast fitness came out at 0.603.

On to C4U U19C C29A A70U, for which the yeast fitness was found to be 0.632.
